Data published in ChEMBL document CHEMBL1126779, “Antagonism of 1-(2,5-dimethoxy-4-methylphenyl)-2-aminopropane stimulus with a newly identified 5-HT2- versus 5-HT1C-selective antagonist” (J Med Chem, 1993).

Assays:
[1] = biological target: T1, 5-hydroxytryptamine receptor 2C (Rattus norvegicus, UniProt P08909); test: Tested for binding affinity against 5-hydroxytryptamine 1C receptor from rat frontal cortical regions using [3H]mesulergine as radioligand
T1 sequence (P08909 whole entry): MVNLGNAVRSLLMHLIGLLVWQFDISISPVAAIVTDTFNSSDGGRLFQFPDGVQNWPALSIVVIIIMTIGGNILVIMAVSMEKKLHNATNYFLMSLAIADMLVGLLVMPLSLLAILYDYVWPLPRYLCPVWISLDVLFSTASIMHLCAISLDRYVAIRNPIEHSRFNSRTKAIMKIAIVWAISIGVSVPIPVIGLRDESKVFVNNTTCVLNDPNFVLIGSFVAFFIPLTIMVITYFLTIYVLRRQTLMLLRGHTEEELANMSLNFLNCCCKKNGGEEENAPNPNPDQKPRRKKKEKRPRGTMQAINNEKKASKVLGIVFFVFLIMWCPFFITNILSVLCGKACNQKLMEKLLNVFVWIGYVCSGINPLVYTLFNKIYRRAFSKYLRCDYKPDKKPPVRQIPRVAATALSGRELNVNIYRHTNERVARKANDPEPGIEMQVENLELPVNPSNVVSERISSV
Outline: (§1)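 Rat frontal cortex homogenate (male Sprague-Dawley) was washed and preincubated 15 min at 37 °C in 50 mM Tris HCl, 0.5 mM EDTA, 10 mM MgCl2, pH 7.4, with 0.1% ascorbate and 10^-6 M pargyline. Nonspecific binding was set with 1.0 µM mianserin. Tubes ran 15 min at 37 °C in triplicate before filtration.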

[2] = biological target: Serotonin 2 (5-HT2) receptor (Rattus norvegicus, UniProt P30994+P08909+P14842); test: Tested for binding affinity against 5-hydroxytryptamine 2 receptor from rat frontal cortical regions using [3H]ketanserin as radioligand; type: protein assay
Outline: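 Frontal cortex from male Sprague-Dawley rats was homogenized in Tris HCl/EDTA/MgCl2 buffer, pH 7.4, containing ascorbate and pargyline. Each triplicate tube held 5 mg wet tissue and 0.4 nM [3H]ketanserin, with nonspecific binding defined by 1.0 µM cinanserin. Incubation was 15 min at 37 °C, then glass-fiber filtration and an ice-cold wash. IC50 was converted to Ki using radioligand KD from saturation experiments.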

[3] = biological target: T2, 5-hydroxytryptamine receptor 1A (Rattus norvegicus, UniProt P19327); test: Tested for binding affinity against 5-hydroxytryptamine 1A receptor from rat frontal cortical regions using [3H]8-OH-DPAT as radioligand
T2 sequence (P19327 whole entry): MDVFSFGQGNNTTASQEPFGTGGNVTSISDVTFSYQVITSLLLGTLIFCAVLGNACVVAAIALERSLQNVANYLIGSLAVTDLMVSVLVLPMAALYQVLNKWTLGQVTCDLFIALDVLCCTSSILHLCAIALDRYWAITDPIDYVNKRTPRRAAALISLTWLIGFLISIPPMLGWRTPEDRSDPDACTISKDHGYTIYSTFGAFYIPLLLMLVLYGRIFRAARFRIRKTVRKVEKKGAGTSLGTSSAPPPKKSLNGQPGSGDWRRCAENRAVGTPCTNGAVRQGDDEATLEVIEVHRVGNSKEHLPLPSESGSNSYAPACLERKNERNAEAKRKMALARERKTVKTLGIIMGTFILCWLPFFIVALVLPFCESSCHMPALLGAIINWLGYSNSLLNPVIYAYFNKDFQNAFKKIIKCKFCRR

[4] = biological target: Serotonin 2 (5-HT2) receptor (Rattus norvegicus) (UniProt P30994+P08909+P14842); test: Selectivity ratio, Ki against 5-HT1C versus 5-HT2; type: protein assay
Outline: as §1, with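 “pargyline. […]” for “pargyline.”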

D(1A) dopamine receptor = D(1A) dopamine receptor (Mus musculus, UniProt Q61616); test: Tested for binding affinity against dopamine receptor D1
D(2) dopamine receptor = D(2) dopamine receptor (Homo sapiens, UniProt P14416); test: Tested for binding affinity against dopamine receptor D2
Chain of D(2) dopamine receptor (P14416 whole entry): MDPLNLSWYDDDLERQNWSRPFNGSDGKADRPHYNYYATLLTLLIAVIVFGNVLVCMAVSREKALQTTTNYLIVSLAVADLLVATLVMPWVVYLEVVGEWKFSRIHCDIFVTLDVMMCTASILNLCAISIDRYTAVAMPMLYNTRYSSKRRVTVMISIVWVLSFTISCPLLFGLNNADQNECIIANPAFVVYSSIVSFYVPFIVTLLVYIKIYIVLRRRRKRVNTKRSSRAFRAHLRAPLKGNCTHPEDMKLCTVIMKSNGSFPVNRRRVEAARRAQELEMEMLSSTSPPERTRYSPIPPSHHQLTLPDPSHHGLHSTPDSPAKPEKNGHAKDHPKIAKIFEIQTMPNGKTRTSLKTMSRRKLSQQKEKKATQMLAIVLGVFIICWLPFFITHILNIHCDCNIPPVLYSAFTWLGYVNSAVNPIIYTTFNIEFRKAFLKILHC

Chain of Serotonin 2 (5-HT2) receptor (Rattus norvegicus) (P14842 whole entry, looked up, one chain of several): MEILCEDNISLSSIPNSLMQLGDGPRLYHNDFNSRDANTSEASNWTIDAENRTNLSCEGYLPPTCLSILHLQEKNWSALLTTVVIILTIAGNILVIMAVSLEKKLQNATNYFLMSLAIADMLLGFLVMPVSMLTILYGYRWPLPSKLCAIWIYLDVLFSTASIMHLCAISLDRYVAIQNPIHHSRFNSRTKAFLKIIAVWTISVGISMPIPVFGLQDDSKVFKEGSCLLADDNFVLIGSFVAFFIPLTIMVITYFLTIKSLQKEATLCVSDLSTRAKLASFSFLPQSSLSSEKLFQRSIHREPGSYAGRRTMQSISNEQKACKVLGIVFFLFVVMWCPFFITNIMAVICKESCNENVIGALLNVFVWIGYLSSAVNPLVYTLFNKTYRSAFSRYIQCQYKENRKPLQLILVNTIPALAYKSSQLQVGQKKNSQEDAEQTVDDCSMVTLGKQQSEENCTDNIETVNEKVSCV
Chain of Serotonin 2 (5-HT2) receptor (Rattus norvegicus) (P30994 whole entry, looked up, one chain of several): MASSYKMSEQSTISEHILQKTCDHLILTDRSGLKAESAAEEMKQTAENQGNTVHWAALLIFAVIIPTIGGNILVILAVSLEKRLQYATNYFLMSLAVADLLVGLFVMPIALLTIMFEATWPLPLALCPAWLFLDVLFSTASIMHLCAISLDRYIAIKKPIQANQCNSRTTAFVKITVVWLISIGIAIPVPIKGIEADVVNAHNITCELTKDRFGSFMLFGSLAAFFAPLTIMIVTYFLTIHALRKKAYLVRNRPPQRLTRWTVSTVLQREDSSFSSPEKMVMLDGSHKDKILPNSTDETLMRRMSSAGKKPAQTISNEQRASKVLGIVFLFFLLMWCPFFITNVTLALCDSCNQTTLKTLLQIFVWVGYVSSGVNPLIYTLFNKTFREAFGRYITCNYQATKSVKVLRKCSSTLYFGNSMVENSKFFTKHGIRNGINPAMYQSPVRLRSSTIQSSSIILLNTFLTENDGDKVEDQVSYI
Chain of D(1A) dopamine receptor (Q61616 whole entry): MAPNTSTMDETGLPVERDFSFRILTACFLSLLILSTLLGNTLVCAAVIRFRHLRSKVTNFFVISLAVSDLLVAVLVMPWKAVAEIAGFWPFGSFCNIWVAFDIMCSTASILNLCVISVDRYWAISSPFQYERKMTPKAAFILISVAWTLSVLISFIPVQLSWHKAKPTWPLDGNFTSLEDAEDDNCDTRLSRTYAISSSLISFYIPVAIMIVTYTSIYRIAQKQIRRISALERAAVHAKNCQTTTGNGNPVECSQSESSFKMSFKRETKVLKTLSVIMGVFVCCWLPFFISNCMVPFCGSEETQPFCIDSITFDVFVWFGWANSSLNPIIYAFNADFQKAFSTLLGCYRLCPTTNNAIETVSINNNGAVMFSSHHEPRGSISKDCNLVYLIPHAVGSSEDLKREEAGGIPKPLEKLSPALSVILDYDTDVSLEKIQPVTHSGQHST

Compound	Ki [1]	Ki [2]	Ki [3]	Ratio [4]	Ki (D(1A) dopamine receptor)	Ki (D(2) dopamine receptor)
NCCCC(=O)c1ccc(F)cc1	> 100000 nM	> 100000 nM	> 100000 nM			
c1ccc(CCCCN2CCN(c3ccccc3)CC2)cc1			1 nM			
O=C1NCN(c2ccccc2)C12CCN(CCCOc1ccc([N+](=O)[O-])cc1)CC2	> 10000 nM	600 nM	1160 nM	> 10		
O=C(CCCN1CCCCC1)c1ccc(F)cc1 [PRIMAPERONE]	> 10000 nM	140 nM	> 10000 nM	> 70		
O=C1NCN(c2ccccc2)C12CCN(CCCCOc1ccccc1)CC2	> 10000 nM	325 nM	30 nM	> 30		
O=C(NC1CCN(CCCOc2ccc(F)cc2)CC1)c1ccccc1	> 10000 nM	70 nM		> 140		
CN(C)CCCC(=O)c1ccc(F)cc1	3300 nM	80 nM		40		
O=C1NCN(c2ccccc2)C12CCN(CCCOc1ccccc1)CC2	> 10000 nM	5 nM	75 nM	> 2000		
O=C1NCN(c2ccccc2)C12CCNCC2	> 10000 nM	> 10000 nM	> 10000 nM			
O=C1NCN(c2ccccc2)C12CCN(CCCCc1ccccc1)CC2	> 10000 nM	30 nM	85 nM	> 300		
O=C(c1ccc(F)cc1)C1CCN(CCCOc2ccc(F)cc2)CC1	335 nM	8 nM	285 nM	40		
Fc1ccc(OCCCN2CCC(Nc3ccccc3)CC2)cc1	3600 nM	88 nM	120 nM	40		
CN(c1ccccc1)C1CCN(CCCOc2ccc(F)cc2)CC1	2870 nM	32 nM	110 nM	90		
CN(C)CCCOc1ccc(F)cc1	> 10000 nM	295 nM		> 30		
O=C1NCN(c2ccccc2)C12CCN(CCCOc1ccc(F)cc1)CC2 [SPIRAMIDE]	4300 nM	2 nM	50 nM	2100	2530 nM	3 nM
O=C(CCCN1CCC(NC(=O)c2ccccc2)CC1)c1ccc(F)cc1	> 10000 nM	70 nM		> 140		
O=C1NCN(c2ccccc2)C12CCN(CCCc1ccccc1)CC2	> 10000 nM	230 nM	105 nM	> 30		
O=C(CCCN1CCC2(CC1)C(=O)NCN2c1ccccc1)c1ccc(F)cc1 [SPIPERONE]			49 nM			
COc1ccc(OCCCN2CCC3(CC2)C(=O)NCN3c2ccccc2)cc1	> 10000 nM	1000 nM	445 nM	> 10		
O=C(CCCN1CCC(Cc2ccccc2)CC1)c1ccc(F)cc1	1650 nM	50 nM	180 nM	35		
O=C1NCN(c2ccccc2)C12CCN(CCc1ccccc1)CC2	6000 nM	570 nM	1020 nM	10		
O=C(CCCN1CCC(C(=O)c2ccc(F)cc2)CC1)c1ccc(F)cc1 [LENPERONE]			305 nM			
NCCCOc1ccc(F)cc1	> 10000 nM	1400 nM		> 5		
O=C1NCN(c2ccccc2)C12CCN(CCCCc1ccc(F)cc1)CC2	3200 nM	5 nM	110 nM	650		
O=C(Nc1ccccc1)C1CCN(CCCOc2ccc(F)cc2)CC1	> 10000 nM	95 nM		> 100		
